Key:
Assay type in all cases: cell-based
GT1-1 [1] = assay: Inhibition of prazosin uptake at transport-P transporter protein in mouse GT1-1 cells at 100 uM relative to desipramine
GT1-1 [2] = assay: Activation of [3H]prazosin uptake at transport-P transporter protein in mouse GT1-1 cells at 1 uM relative to control
Outline: (§1)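 GT1-1 GnRH neurones grown in DMEM/Ham's F-12 (1:1) with 10% FBS, plated on poly-D-lysine/laminin-coated wells and used after 2–4 days in culture. Intact cells washed, then incubated 60 min at 37 °C with tracer [³H]prazosin 2 × 10^-10 M plus test compound. Plates iced, washed at 0 °C, solubilised in SDS/NaOH. Radioactivity counted by scintillation and normalised to protein (BCA). Result given as % activation of tracer uptake.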

GT1-1 [3] = assay: Activation of [3H]prazosin uptake at transport-P transporter protein in mouse GT1-1 cells at 10 uM relative to control; outline: as §1
GT1-1 [4] = assay: Activation of [3H]prazosin uptake at transport-P transporter protein in mouse GT1-1 cells at 100 uM relative to control; outline: as §1
[5] = Inhibition of prazosin uptake at transport-P transporter protein in mouse GT1-1 cells
Outline: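 GT1-1 GnRH neurones were grown on poly-D-lysine/laminin and uptake was run on intact cells after 2–4 days. Incubation was 60 min at 37 °C in DMEM/25 mM Hepes/0.5 mM ascorbate, pH 7.4, with [³H]prazosin 2 × 10^-10 M, unlabelled prazosin 10^-6 M and test compound. Cell-associated radioactivity was normalised to protein. IC50 was taken from concentration–response curves, in triplicate, with each experiment done twice.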

Row | IC50 [5] | Compound | inhibition (GT1-1 [1]) | Activity (GT1-1 [2]) | Activity (GT1-1 [3]) | Activity (GT1-1 [4])
1 | – | COc1cc2nc(N3CCN(C(=O)c4ccco4)CC3)nc(O)c2cc1OC | 0% | 0% | 0% | 0%
2 | – | CNc1nc(N2CCN(C(=O)c3ccco3)CC2)nc2cc(OC)c(OC)cc12 | 0% | 0% | 55% | 229%
3 | – | COc1cc2nc(N3CCN(C(=O)c4ccco4)CC3)nc(NC(C)=O)c2cc1OC | 0% | 0% | 35% | 206%
4 | 4.5 µM | COc1cc2nc(N3CCN(C(=O)c4ccco4)CC3)nc(Nc3ccccc3)c2cc1OC | 80% | 0% | 0% | 0%
5 | – | COc1cc2nc(N3CCN(C(=O)c4ccccc4)CC3)nc(N)c2cc1OC | 63% | 0% | 40% | 47%
6 | – | COc1cc2nc(N3CCN(C(=O)C(F)(F)F)CC3)nc(N)c2cc1OC | 31% | 0% | 0% | 26%
7 | – | COc1cc2nc(N3CCN(C(=O)c4cccs4)CC3)nc(N)c2cc1OC | – | 57% | 161% | –
8 | – | Nc1nc(N2CCN(C(=O)c3ccco3)CC2)nc2cc3c(cc12)OCCO3 | 42% | 0% | 74% | 163%
9 | – | COc1cc2nc(N3CCN(C(C)=O)CC3)nc(N)c2cc1OC | 37% | 0% | 0% | 61%
10 | – | COc1cc2nc(N3CCN(C(=O)c4ccco4)CC3)nc(N)c2cc1OC | – | 127% | – | –
11 | – | COc1cc2nc(NCc3ccco3)nc(N)c2cc1OC | 71% | 26% | 43% | 0%
12 | – | COc1cc2nc(N3CCN(C(=O)OCc4ccccc4)CC3)nc(N)c2cc1OC | 75% | 0% | 6% | 0%
13 | 81 µM | COc1cc2nc(N3CCN(C(=O)c4ccco4)CC3)nc(N3CCOCC3)c2cc1OC | 61% | 0% | 0% | 0%
14 | 5.4 µM | COc1cc2nc(N3CCN(C(=O)c4ccco4)CC3)nc(NCc3ccccc3)c2cc1OC | 69% | 0% | 0% | 0%
15 | – | Nc1nc(N2CCN(C(=O)c3ccco3)CC2)nc2ccccc12 | 64% | 0% | 0% | 22%
16 | 80 µM | CCN(CC)c1nc(N2CCN(C(=O)c3ccco3)CC2)nc2cc(OC)c(OC)cc12 | 55% | 0% | 0% | 0%
17 | 0.46 µM | c1ccc(OCCCN2CCCC2)cc1 | – | – | – | –
18 | – | COc1cc2nc(NCCN3CCCCC3)nc(N)c2cc1OC | 52% | 13% | 29% | 37%
19 | 0.19 µM | c1cc2c(cc1OCCCCCN1CCCC1)CCCC2 | – | – | – | –
20 | – | COc1cc2nc(N3CCC(C)CC3)nc(N)c2cc1OC | 85% | 0% | 13% | 0%
21 | 5.2 µM | COc1cc2nc(N3CCN(c4ccccc4)CC3)nc(N)c2cc1OC | 93% | 0% | 13% | 0%
22 | – | Nc1nc(N2CCN(C(=O)c3ccccc3)CC2)nc2ccccc12 | 73% | 0% | 0% | 0%
23 | – | COc1cc2cnc(N3CCN(C(=O)c4ccco4)CC3)nc2cc1OC | 5% | 0% | 0% | 0%
24 | – | COc1cc2nc(N3CCCN(C(=O)c4ccco4)CC3)nc(N)c2cc1OC | 82% | 0% | 31% | 0%
25 | – | COc1cc2nc(N3CCN(C(=O)C4CCCO4)CC3)nc(N)c2cc1OC (racemic) | 41% | 0% | 0% | 38%

Source: ChEMBL document CHEMBL1155872, “Molecular features of the prazosin molecule required for activation of Transport-P” (Bioorg Med Chem, 2008)
